Experiments:
[1] = tested on: Nrf2 signal pathway; experiment: Western blot of Nrf2 signal pathway proteins in HepG-2 cells; format: cell-based
[2] = tested on: CYP3A1 mRNA; details: rat primary hepatocytes, Sch B 0.1 µM; cited from earlier work
[3] = tested on: CYP450 (CYP1A2/2C9/2D6/2E1/3A4); experiment: Microsomal CYP450 activity detection; format: in vivo, mice; details: Sch B 25.0, 50.0 and 100.0 mg/kg oral, 21 days, dose-dependent
Summary of the method: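 Livers came from mice dosed orally for 21 days (25.0–100 mg/kg). Livers (~2 g) were homogenised at 4°C in phosphate buffer pH 7.4 with 1.0 mM EDTA and 250 mM sucrose, spun at 9,000× g then 100,000× g, and the pellet resuspended with 250 mM glycerol. Microsomes (0.5 mg/mL) were incubated with a probe cocktail: phenacetin 10 μM, tolbutamide 100 μM, dextromethorphan 2.5 μM, chlorzoxazone 20 μM, midazolam 5 μM. Reactions ran 30 min with 1 mM NADPH and were stopped with methanol. Metabolites were measured by LC–MS/MS.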

[4] = tested on: CYP3A; details: read-out: IC50 value, inhibition of CYP3A activity; rat liver microsomes; cited from earlier work
[5] = tested on: Nrf2 pathway; experiment: Western blot of Nrf2 pathway proteins in mice liver tissue; format: in vivo; details: Sch B 25.0–100.0 mg/kg oral, 21 days, Western blotting
Summary of the method: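 Mice were dosed orally once daily for 21 days (25.0, 50.0, 100 mg/kg, in 0.5% sodium carboxymethylcellulose). Frozen liver extracts were assayed for protein by Bradford, and equal protein was run on SDS-PAGE and blotted to PVDF. Membranes were blocked in 5% nonfat milk/TBS, probed with anti-Nrf2, HO-1, NQO1, GST or GR at 4°C overnight, then HRP secondary for 1 h at room temperature. Detection was by ECL on X-ray film.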

[6] = tested on: mice liver; experiment: Histopathological analysis of H&E-stained mice liver sections; format: in vivo
Summary of the method: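 Mice were given test compound (25.0, 50.0, 100 mg/kg) by mouth daily for 21 days in 0.5% sodium carboxymethylcellulose and killed 24 h after the last dose. Liver was fixed in neutral buffered formalin, embedded in paraffin, cut at 5 μm and stained with H&E.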

[7] = tested on: P-gp–mediated efflux and CYP3A-mediated metabolism; details: rat, one single dose of Sch B 0.024 mM/kg; cited from earlier work
[8] = tested on: mice liver; experiment: TUNEL immunofluorescence staining of mice liver; format: in vivo; details: 100 mg/kg Sch B oral, 21 days
Summary of the method: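 After 21 days of daily oral test compound (25.0–100 mg/kg, 0.5% sodium carboxymethylcellulose), paraffin liver sections (10 μm) were treated with 3% H2O2 in methanol for 10 min and blocked with 1% BSA/PBS for 30 min. They were incubated with […] at 4°C overnight, then Alexa Fluor donkey anti-rabbit (1:500) for 1 h at 37°C. Nuclei were stained with DAPI and sections imaged by fluorescence microscopy. n=6.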

[9] = Sch B 5 µM, 48-hour incubation, Western blot

| SMILES | effect on Sch B-induced activation of Nrf2 and GST expression ([1]; ABT 0.5 mM combined with Sch B 5 µM, 48 hours) | expression of CYP3A1 mRNA [2] | HO-1 and GR protein expression [1, 9] | expression of GST [1, 9] | expression of Nrf2 [1, 9] | CYP450 (CYP1A2/2C9/2D6/2E1/3A4) activities in livers of mice [3] | IC50 [4] | protein expression of NQO-1 and GST in mice liver [5] | Nrf2 expression in mice liver ([5]; dose-dependent) | centrilobular hepatocellular infiltration of lymphocytes ([6]; 100 mg/kg Sch B oral, 21 days, H&E-stained liver sections) | hepatotoxicity in mice ([6]; highest dose (100 mg/kg) only, oral, 3 weeks) | tacrolimus bioavailability [7] | positive TUNEL cell in liver [8] |
| --- | --- | --- | --- | --- | --- | --- | --- | --- | --- | --- | --- | --- | --- |
| Nn1nnc2ccccc21 [ABT, 1-aminobenzotriazolea, reference compound] | suppressed | – | – | – | – | – | – | – | – | – | – | – | – |
| COc1cc2c(c(OC)c1OC)-c1c(cc3c(c1OC)OCO3)CC(C)C(C)C2 (stereo not shown) [Sch B, Schisandrin B] | – | significantly increase | no changes | upregulated | upregulated | considerably increased | 5.51 µM | dose-dependent increase | upregulated | clearly evident | mild hepatotoxicity | increase | very limited |

Source: paper PMC6267698 (Drug Design, Development and Therapy, 2018)
